Experiment [1] concerns the target T1, Prostaglandin G/H synthase 2 (Mus musculus, UniProt Q05769).
T1 sequence (Q05769 whole entry): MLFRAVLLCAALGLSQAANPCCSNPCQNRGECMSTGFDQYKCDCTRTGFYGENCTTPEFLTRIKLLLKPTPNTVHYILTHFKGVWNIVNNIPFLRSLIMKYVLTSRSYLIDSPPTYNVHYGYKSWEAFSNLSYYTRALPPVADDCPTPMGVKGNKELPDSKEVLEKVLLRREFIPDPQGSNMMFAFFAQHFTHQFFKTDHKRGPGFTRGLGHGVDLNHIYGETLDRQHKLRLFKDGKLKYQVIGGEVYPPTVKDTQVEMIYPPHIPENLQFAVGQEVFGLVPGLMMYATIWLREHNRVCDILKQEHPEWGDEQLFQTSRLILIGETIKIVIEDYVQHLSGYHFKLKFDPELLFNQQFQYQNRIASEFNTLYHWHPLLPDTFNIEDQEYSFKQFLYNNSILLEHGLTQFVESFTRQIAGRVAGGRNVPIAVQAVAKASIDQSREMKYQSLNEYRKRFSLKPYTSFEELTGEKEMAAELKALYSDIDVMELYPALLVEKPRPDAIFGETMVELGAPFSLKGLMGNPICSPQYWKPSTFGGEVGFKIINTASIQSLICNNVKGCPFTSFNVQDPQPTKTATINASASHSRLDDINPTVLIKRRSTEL
Briefly: Inhibition of COX-2 in mouse RAW264.7 cells assessed as decrease in LPS-induced PGE2 production. The format is cell-based.

For experiment [2], the target named is T2, Prostaglandin G/H synthase 2 (Homo sapiens, UniProt P35354).
T2 sequence (P35354 whole entry): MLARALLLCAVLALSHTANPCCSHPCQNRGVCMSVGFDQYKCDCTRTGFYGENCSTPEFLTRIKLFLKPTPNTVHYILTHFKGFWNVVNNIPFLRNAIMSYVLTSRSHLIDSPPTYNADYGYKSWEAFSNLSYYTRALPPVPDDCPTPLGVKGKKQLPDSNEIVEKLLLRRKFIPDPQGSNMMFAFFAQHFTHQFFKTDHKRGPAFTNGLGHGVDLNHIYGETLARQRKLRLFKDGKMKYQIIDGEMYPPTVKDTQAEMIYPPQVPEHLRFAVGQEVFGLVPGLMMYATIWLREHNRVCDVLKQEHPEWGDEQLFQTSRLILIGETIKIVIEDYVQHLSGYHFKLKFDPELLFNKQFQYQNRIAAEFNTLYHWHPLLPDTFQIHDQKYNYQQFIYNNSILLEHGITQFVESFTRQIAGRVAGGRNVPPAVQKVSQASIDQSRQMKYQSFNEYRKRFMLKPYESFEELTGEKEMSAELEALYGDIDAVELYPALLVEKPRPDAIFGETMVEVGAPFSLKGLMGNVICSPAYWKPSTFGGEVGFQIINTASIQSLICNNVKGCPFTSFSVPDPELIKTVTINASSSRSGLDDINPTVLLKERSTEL
The experiment can be described thus: Inhibition of COX-2 (unknown origin) by chemiluminescence assay.

Another experiment concerns RAW264.7. Briefly: Inhibition of LPS-induced COX-2 expression in mouse RAW264.7 cells at >0.5 uM treated for 15 mins before LPS challenge measured after 18 hrs by Western blot analysis. The format is functional, cell-based. The essentials:
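RAW 264.7 cells (5×10^5) incubated 24 h in 12-well plates. Compound pretreatment at 0.5, 1.0 or 1.5 µM for 15 min, then LPS 1 µg/mL for 18 h. Cells lysed in lysis buffer. COX-2 protein detected by Western immunoblot.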

For a further experiment, the system named is B16-F10. Briefly: Antitumor activity against mouse B16F10 cells assessed as inhibition of cell proliferation after 48 hrs by MTT assay. In kind it is functional, cell-based. Conditions: B16-F10, 48 h. The essentials: (§1)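 Cells grown to log phase in RPMI 1640 with 10% FBS, seeded at 2×10^4 cells/mL and preincubated 24 h at 37 °C, 5% CO2. Compounds at preset concentrations added (6 wells), celecoxib as positive reference, 48 h exposure. MTT (2.5 mg/mL in PBS) for 4 h, then SDS/isobutanol/HCl extraction overnight at 37 °C. OD read at 570 nm. Triplicate wells per concentration, at least three independent runs.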

Experiment [3] has as its target Prostaglandin G/H synthase 1 (Homo sapiens, UniProt P23219). Briefly: Inhibition of COX-1 (unknown origin) by chemiluminescence assay.
The subject of the next experiment is A549. Briefly: Antitumor activity against human A549 cells assessed as inhibition of cell proliferation after 48 hrs by MTT assay. The format is functional, cell-based. Conditions: A549, 48 h. The essentials:
as §1

The next experiment deals with MCF7. The experiment can be described thus: Antitumor activity against human MCF7 cells assessed as inhibition of cell proliferation after 48 hrs by MTT assay. Conditions: MCF7, 48 h. The format is functional, cell-based. The essentials:
as §1

Data on 14 compounds can be found in ChEMBL document CHEMBL2331353, “Synthesis and biological evaluation of some novel resveratrol amide derivatives as potential anti-tumor agents” (Eur J Med Chem, 2013).

Active and inactive are the calls of the source. The calls are words filed in the database; no cut-off is given here.

Prostaglandin G/H synthase 1, sequence (P23219 whole entry): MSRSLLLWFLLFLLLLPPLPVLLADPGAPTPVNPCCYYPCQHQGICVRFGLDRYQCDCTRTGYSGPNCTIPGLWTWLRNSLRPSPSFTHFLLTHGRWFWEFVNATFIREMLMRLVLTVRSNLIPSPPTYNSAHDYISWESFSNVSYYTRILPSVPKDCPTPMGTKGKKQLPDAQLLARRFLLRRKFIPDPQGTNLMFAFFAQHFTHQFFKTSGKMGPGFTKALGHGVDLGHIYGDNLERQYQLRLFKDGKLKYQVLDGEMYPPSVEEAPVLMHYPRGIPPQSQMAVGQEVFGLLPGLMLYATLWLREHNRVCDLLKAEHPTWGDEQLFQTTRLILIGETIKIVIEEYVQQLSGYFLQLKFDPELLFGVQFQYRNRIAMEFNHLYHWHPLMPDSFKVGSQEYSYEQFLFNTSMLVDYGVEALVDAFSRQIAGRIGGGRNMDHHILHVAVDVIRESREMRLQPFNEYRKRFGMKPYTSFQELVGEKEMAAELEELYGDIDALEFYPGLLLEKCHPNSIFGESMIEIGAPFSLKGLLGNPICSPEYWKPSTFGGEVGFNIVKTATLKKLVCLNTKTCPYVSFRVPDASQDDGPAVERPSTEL

`CCCCNC(=O)/C=C/c1c(/C=C/c2ccc(OC)cc2)cc(OC)cc1OC`: the concentration for half-maximal inhibition (IC50) in experiment [1] is 0.28 µM; in experiment [2], 1.02 µM; in the experiment on B16-F10 it was 2.08 µM; in experiment [3] it was greater than 50 µM; in the experiment with A549, 1.88 µM; in the experiment on MCF7, 1.33 µM. In the experiment on RAW264.7, the inhibition result is “Active”.

For the compound `COc1ccc(/C=C/c2cc(OC)cc(OC)c2/C=C/C(=O)NC(C)C)cc1`, the IC50 in experiment [1] was 0.72 µM; in experiment [2] it was 2.01 µM; with B16-F10, 4.02 µM; in experiment [3], 40.4 µM; with A549, 2.36 µM; in the experiment with MCF7, 2.56 µM.

For the compound `COc1ccc(/C=C/c2cc(OC)cc(OC)c2/C=C/C(=O)NCC(C)C)cc1`, the IC50 in experiment [1] was 6.12 µM; in experiment [2] it was 15.1 µM; with B16-F10, 12.7 µM; in experiment [3], greater than 50 µM; with A549 it was 10.4 µM; with MCF7, 5.29 µM.

Turning to `COc1ccc(/C=C/c2cc(OC)cc(OC)c2/C=C/C(=O)N2CCOCC2)cc1`, the IC50 in experiment [1] is 0.85 µM; in experiment [2], 1.88 µM; in the experiment with B16-F10, 3.08 µM; in experiment [3], greater than 50 µM; in the experiment on A549, 2.32 µM; with MCF7 it was 3.31 µM.

As for `COc1ccc(/C=C/c2cc(OC)cc(OC)c2/C=C/C(=O)N2CCC(Cl)CC2)cc1`, the IC50 in experiment [1] was determined as 0.46 µM; in experiment [2] it was 1.45 µM; with B16-F10, 4.69 µM; in experiment [3], 40.6 µM; in the experiment on A549, 2.08 µM; in the experiment on MCF7, 4.95 µM.

As to `COc1ccc(/C=C/c2cc(OC)cc(OC)c2/C=C/C(=O)N2CCCC2)cc1`, the IC50 in experiment [1] was 3.76 µM; in experiment [2] it was 8.87 µM; in the experiment on B16-F10, 9.28 µM; in experiment [3], greater than 50 µM; in the experiment on A549, 6.35 µM; in the experiment on MCF7 it was 4.2 µM.

Consider `COc1ccc(/C=C/c2cc(OC)cc(OC)c2/C=C/C(=O)N2CCN(C)CC2)cc1`, for which the IC50 was found to be 1.62 µM in experiment [1]; 5.78 µM in experiment [2]; 5.67 µM in the experiment with B16-F10; 39.1 µM in experiment [3]; 4.51 µM in the experiment on A549; 2.29 µM with MCF7.

`COc1ccc(/C=C/c2cc(OC)cc(OC)c2/C=C/C(=O)N(CC(C)C)CC(C)C)cc1`: the IC50 is 2.56 µM in experiment [1]; 6.84 µM in experiment [2]; 4.85 µM in the experiment on B16-F10; greater than 50 µM in experiment [3]; 3.35 µM in the experiment on A549; 2.39 µM with MCF7.

Turning to `COc1ccc(/C=C/c2cc(OC)cc(OC)c2/C=C/C(=O)N2CCCCC2)cc1`, the IC50 in experiment [1] was 15.3 µM; in experiment [2], 23.2 µM; in the experiment with B16-F10, 9.75 µM; in experiment [3], greater than 50 µM; with A549, 10.6 µM; in the experiment on MCF7 it was 6.05 µM.

Take `COc1ccc(/C=C/c2cc(OC)cc(OC)c2/C=C/C(=O)N2CCCCC2C)cc1` (stereo not given): the IC50 in experiment [1] was 2.44 µM; in experiment [2] it was 6.69 µM; in the experiment with B16-F10, 7.66 µM; in experiment [3], greater than 50 µM; in the experiment on A549 it was 5.77 µM; with MCF7 it was 4.35 µM.

Consider `CCC1CCCCN1C(=O)/C=C/c1c(/C=C/c2ccc(OC)cc2)cc(OC)cc1OC` (stereo not given), for which the IC50 in experiment [1] is 6.27 µM; in experiment [2], 10.3 µM; with B16-F10, 7.38 µM; in experiment [3], greater than 50 µM; in the experiment with A549, 5.6 µM; in the experiment on MCF7 it was 5.24 µM.

For `CCCCN(CCCC)C(=O)/C=C/c1c(/C=C/c2ccc(OC)cc2)cc(OC)cc1OC`, the IC50 is 4.12 µM in experiment [1]; 10.1 µM in experiment [2]; 9.03 µM with B16-F10; greater than 50 µM in experiment [3]; 6.16 µM in the experiment with A549; 3.99 µM with MCF7.

Take `C=CCN(CC=C)C(=O)/C=C/c1c(/C=C/c2ccc(OC)cc2)cc(OC)cc1OC`: the IC50 in experiment [1] came to 3.28 µM; in experiment [2], 8.01 µM; in the experiment on B16-F10, 8.18 µM; in experiment [3] it was 35 µM; in the experiment with A549, 5.89 µM; with MCF7, 3.22 µM.

On to `COc1ccc(/C=C/c2cc(OC)cc(OC)c2/C=C/C(=O)NC2CCCCC2)cc1`, for which the IC50 in experiment [1] is 1.98 µM; in experiment [2] it was 5.09 µM; in the experiment on B16-F10 it was 5.48 µM; in experiment [3], greater than 50 µM; in the experiment with A549 it was 3.61 µM; in the experiment on MCF7, 2.63 µM.
